The record followed here is ChEMBL document CHEMBL4020802, “Fused bi-heteroaryl substituted hydantoin compounds as TACE inhibitors” (Bioorg Med Chem Lett, 2017).

The subject of one series is Blood. Briefly: Antiinflammatory activity in human whole blood assessed as inhibition of LPS-induced TNF-alpha release preincubated for 1 hr followed by LPS addition after 3.5 hrs by ELISA method. Type of series: functional. Background: ELISA stands for enzyme-linked immunosorbent assay.
A short description of series [1]: AUC in rat. Type of series: ADME. Also on record: concentration or dose not given beside the values. The note with it: in vivo.
For series [2], the target named is Disintegrin and metalloproteinase domain-containing protein 17 (Homo sapiens, UniProt P78536). Nature of the series: Inhibition of catalytic domain TACE (unknown origin) by FRET assay.
Disintegrin and metalloproteinase domain-containing protein 17, sequence (P78536 whole entry, the tested form may be a part): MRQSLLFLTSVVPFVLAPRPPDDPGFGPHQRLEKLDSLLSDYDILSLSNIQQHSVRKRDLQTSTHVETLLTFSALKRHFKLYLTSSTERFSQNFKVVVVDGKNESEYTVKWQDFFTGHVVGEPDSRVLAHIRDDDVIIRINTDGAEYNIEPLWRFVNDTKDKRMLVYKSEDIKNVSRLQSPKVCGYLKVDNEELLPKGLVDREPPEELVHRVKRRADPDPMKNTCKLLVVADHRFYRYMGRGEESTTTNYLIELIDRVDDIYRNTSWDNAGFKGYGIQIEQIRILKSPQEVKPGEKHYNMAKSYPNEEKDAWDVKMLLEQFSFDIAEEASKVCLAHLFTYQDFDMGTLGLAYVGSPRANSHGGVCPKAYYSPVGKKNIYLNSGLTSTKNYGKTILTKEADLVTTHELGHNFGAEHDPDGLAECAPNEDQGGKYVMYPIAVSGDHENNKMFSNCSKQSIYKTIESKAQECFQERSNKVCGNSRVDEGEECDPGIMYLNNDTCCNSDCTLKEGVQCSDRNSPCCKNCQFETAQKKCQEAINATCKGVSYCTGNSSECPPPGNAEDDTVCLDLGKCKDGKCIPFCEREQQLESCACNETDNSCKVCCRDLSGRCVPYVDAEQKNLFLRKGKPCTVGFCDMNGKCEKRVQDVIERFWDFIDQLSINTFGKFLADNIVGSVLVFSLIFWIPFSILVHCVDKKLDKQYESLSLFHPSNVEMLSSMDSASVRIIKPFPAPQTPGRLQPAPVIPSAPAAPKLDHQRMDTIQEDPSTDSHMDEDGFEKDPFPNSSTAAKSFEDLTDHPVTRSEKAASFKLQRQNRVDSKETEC
Series [3] is described as follows: Permeability from apical side to basolateral side in human Caco2 cells. The series is classed as ADME, cell-based. To be noted: Caco-2, read-out: permeability. For orientation: Passage across Caco-2 layers is used to estimate intestinal permeability.
Series [4] is described as follows: AUC in rat at 10 mg/kg, po. To be noted: in vivo. The series is classed as ADME, organism-based. Summed up:
(§1)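 Oral dosing of rats, dogs and monkeys, with compounds given as Na+ or HCl salts in a 0.4% HPMC formulation. Doses were 10 mg/kg in rat, 2 or 3 mg/kg in dog, and 3 or 10 mg/kg in monkey. Plasma exposure was reported as AUC in µM·h, and oral bioavailability as F%.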

Series [5] in a line: AUC in monkey at 3 mg/kg, po. Type of series: ADME, organism-based, Macaca mulatta. To be noted: rhesus monkey, in vivo. Summed up:
as §1

Series [6] can be described thus: Oral bioavailability in rat at 10 mg/kg. The note with it: in vivo. Type of series: ADME, organism-based. Summed up:
as §1

A short description of series [7]: AUC in dog at 2 mg/kg, po. The series is classed as ADME, organism-based, Canis lupus familiaris. The note with it: in vivo. Summed up:
as §1

With `COc1ccc2c(c1F)C(=O)N(C[C@@]1(c3cc4nc(C)c(-c5ccc(N)nc5)cc4o3)NC(=O)NC1=O)C2`, in the series on Blood, the IC50 is 308 nM.

`COc1ccc2c(c1F)C(=O)N(C[C@@]1(c3cc4nc(N5CCC(N(C)C)CC5)ccc4o3)NC(=O)NC1=O)C2` showed an AUC in series [1] of 0.04 µM·h. In the series with Blood, the half-inhibitory concentration (IC50) worked out at 76 nM.

For the compound `COc1ccc2c(c1)C(=O)N(C[C@@]1(c3cn4cccnc4n3)NC(=O)NC1=O)C2`, in series [2], the affinity, expressed as Ki, was 1.9 nM. Further, the AUC in series [1] is 3.2 µM·h. For the same compound, the IC50 in the series on Blood was 710 nM.

For `COc1ccc2c(c1)C(=O)N(C[C@@]1(c3cc4nc(-n5cccn5)ccc4o3)NC(=O)NC1=O)C2`, the affinity in series [2], expressed as Ki, was 0.4 nM. In series [1], this compound displayed an AUC of 21 µM·h. Also, in the series on Blood, the IC50 worked out at 1370 nM.

Turning to `COc1ccc2c(c1)C(=O)N(C[C@@]1(C#Cc3cccnc3)NC(=O)NC1=O)C2`, the Papp A→B in series [3] was found to be 1.6 ×10⁻⁶ cm/s.

In turn, `COc1ccc2c(c1)C(=O)N(C[C@@]1(c3cc4c(C(F)(F)F)nccc4o3)NC(=O)NC1=O)C2` showed an inhibition constant Ki in series [2] of 0.4 nM. Also, the 50% inhibitory concentration (IC50) in the series on Blood is 1070 nM.

`COc1ccc2c(c1)C(=O)N(C[C@@]1(c3cc4nc(N)ccc4o3)NC(=O)NC1=O)C2` gave a Ki in series [2] of 0.5 nM. Besides, the AUC in series [1] came to 0.4 µM·h. Also, the IC50 in the series with Blood came out at 187 nM.

`COc1ccc2c(c1)C(=O)N(C[C@@]1(c3cc4cccnc4o3)NC(=O)NC1=O)C2` returned a Ki in series [2] of 0.7 nM. For the same compound, the AUC in series [1] came to 34 µM·h. Further, the IC50 with Blood came out at 590 nM.

In series [2], `COc1ccc2c(c1)C(=O)N(C[C@@]1(c3cc4c(-c5cn[nH]c5)nccc4o3)NC(=O)NC1=O)C2` registered a Ki of 0.2 nM. Moreover, the half-inhibitory concentration (IC50) in the series on Blood amounted to 150 nM.

`COc1ccc2c(c1F)C(=O)N(C[C@@]1(c3cc4cnc(C)cc4o3)NC(=O)NC1=O)C2`: the AUC turned out to be 13.4 µM·h in series [4], 1.5 µM·h in series [5], 13.5 µM·h in series [7] and 26.3 µM·h in series [1]. The same compound returned an inhibition constant Ki in series [2] of 0.4 nM. The same compound had a bioavailability in series [6] of 11%. In addition, the IC50 with Blood is 210 nM.

Regarding `COc1ccc2c(c1)C(=O)N(C[C@@]1(c3cc4cnc(C)cc4o3)NC(=O)NC1=O)C2`, the Papp A→B in series [3] came out at 2.05 ×10⁻⁶ cm/s. Also, the inhibition constant Ki in series [2] worked out at 0.4 nM. The compound further registered an AUC in series [1] of 19.1 µM·h. The IC50 in the series with Blood was 350 nM.

As to `COc1ccc2c(c1)C(=O)N(C[C@@]1(c3cn4ccccc4n3)NC(=O)NC1=O)C2`, in series [2], the inhibition constant (Ki) amounted to 1.4 nM. Moreover, the half-maximal inhibitory concentration (IC50) in the series with Blood worked out at 1480 nM.

In series [2], `COc1ccc2c(c1)C(=O)N(C[C@@]1(c3cc4cncc(F)c4o3)NC(=O)NC1=O)C2` had a Ki of 2 nM. The area under the curve (AUC) in series [1] was determined as 2.7 µM·h. The IC50 with Blood turned out to be 1090 nM.

In the case of `COc1ccc2c(c1)C(=O)N(C[C@@]1(c3cc4nc(N(c5cn[nH]c5)C5CCN(C)CC5)ccc4o3)NC(=O)NC1=O)C2`, in series [3], the Papp A→B turned out to be 0.1 ×10⁻⁶ cm/s. This compound also came in with a Ki in series [2] of 1 nM. Also, the AUC in series [1] was 0.06 µM·h.

`COc1ccc2c(c1)C(=O)N(C[C@@]1(c3cc4ccccc4o3)NC(=O)NC1=O)C2`: in series [2], the Ki stood at 0.3 nM. The same compound gave an AUC in series [1] of 0.2 µM·h. Moreover, the IC50 in the series on Blood was 2310 nM.

`COc1ccc2c(c1)C(=O)N(C[C@@]1(c3cc4c(C)nc(C)cc4o3)NC(=O)NC1=O)C2`: the Ki in series [2] turned out to be 0.5 nM. The AUC in series [1] turned out to be 4.2 µM·h. Besides, the IC50 in the series on Blood turned out to be 680 nM.

`COc1ccc2c(c1)C(=O)N(C[C@@]1(c3cc4nc(-c5cn[nH]c5)ccc4o3)NC(=O)NC1=O)C2` displayed a Ki in series [2] of 0.5 nM. The AUC in series [1] was determined as 0.1 µM·h. The IC50 in the series on Blood stood at 99 nM.

Turning to `COc1ccc2c(c1)C(=O)N(C[C@@]1(c3cc4c(N5CCNCC5)nccc4o3)NC(=O)NC1=O)C2`, the affinity in series [2], expressed as Ki, was 2.5 nM. The IC50 in the series with Blood was determined as 230 nM.

Take `COc1ccc2c(c1)C(=O)N(C[C@@]1(c3cc4cncc(C)c4o3)NC(=O)NC1=O)C2`: affinity in series [2] was put at a Ki of 0.5 nM. This compound also displayed an AUC in series [1] of 8.7 µM·h. The IC50 in the series with Blood was determined as 760 nM.

In series [2], `CNC(=O)c1cnc2cc([C@]3(CN4Cc5ccc(OC)cc5C4=O)NC(=O)NC3=O)oc2c1` came in with a Ki of 0.9 nM.

In series [2], `COc1ccc2c(c1)C(=O)N(C[C@@]1(c3cc4ncccc4[nH]3)NC(=O)NC1=O)C2` had a Ki of 3.6 nM. Further, the IC50 in the series on Blood was determined as 2970 nM.

`COc1ccc2c(c1)C(=O)N(C[C@@]1(c3cc4cncnc4o3)NC(=O)NC1=O)C2` yielded a Ki in series [2] of 1.6 nM. In series [1], this compound came in with an AUC of 2.2 µM·h. The IC50 in the series with Blood is 770 nM.

For `COc1ccc2c(c1)C(=O)N(C[C@@]1(c3cn4ccsc4n3)NC(=O)NC1=O)C2`, the Ki in series [2] came to 1.3 nM. Besides, the AUC in series [1] came out at 2.2 µM·h. The IC50 with Blood was 540 nM.

With `COc1ccc2c(c1)C(=O)N(C[C@@]1(c3cc4c(O)nccc4o3)NC(=O)NC1=O)C2`, in series [2], the Ki worked out at 0.2 nM. Moreover, in the series on Blood, the concentration for half-maximal inhibition (IC50) stood at 250 nM.

`COc1ccc2c(c1)C(=O)N(C[C@@]1(c3cc4c(C#N)nccc4o3)NC(=O)NC1=O)C2`: in series [2], affinity was put at a Ki of 0.7 nM. In series [1], this compound had an AUC of 0.5 µM·h. Besides, the IC50 with Blood is 1240 nM.

Compound `COc1ccc2c(c1F)C(=O)N(C[C@@]1(c3cc4nc(N5CCNC(=O)C5)ccc4o3)NC(=O)NC1=O)C2` came in with a Ki in series [2] of 0.6 nM. Further, in series [1], the AUC came out at 0.1 µM·h.

As for `COc1ccc2c(c1F)C(=O)N(C[C@@]1(c3cc4nc(N5CC(=O)NC5=O)c(F)cc4o3)NC(=O)NC1=O)C2`, the Ki in series [2] stood at 0.4 nM. Besides, the AUC in series [1] stood at 3.2 µM·h.

Turning to `COc1ccc2c(c1)C(=O)N(C[C@@]1(c3cc4cncc(N)c4o3)NC(=O)NC1=O)C2`, affinity in series [2] was put at a Ki of 0.4 nM. Further, the AUC in series [1] stood at 0.1 µM·h. Further, the concentration for half-maximal inhibition (IC50) in the series on Blood was 310 nM.

Regarding `COc1ccc2c(c1)C(=O)N(C[C@@]1(c3cc4cnc(C(F)(F)F)cc4o3)NC(=O)NC1=O)C2`, the affinity in series [2], expressed as Ki, was 0.5 nM. The same compound registered an exposure (AUC) in series [1] of 19.3 µM·h. In the series on Blood, the IC50 was 1620 nM.

`COc1ccc2c(c1)C(=O)N(C[C@@]1(c3cc4cnc(N5CCNC5=O)cc4o3)NC(=O)NC1=O)C2` registered a Ki in series [2] of 1.8 nM. For the same compound, the AUC in series [1] is 1.2 µM·h. In addition, the IC50 in the series with Blood worked out at 210 nM.

As for `COc1ccc2c(c1)C(=O)N(C[C@@]1(c3cc4nc(N(c5cn[nH]c5)C5CCNCC5)ccc4o3)NC(=O)NC1=O)C2`, in series [3], the Papp A→B is 0.22 ×10⁻⁶ cm/s. Besides, the Ki in series [2] turned out to be 0.4 nM. The concentration for half-maximal inhibition (IC50) in the series with Blood was 93 nM.

For orientation: IC50 means the midpoint of a concentration-inhibition curve. As a reminder, the AUC is concentration integrated over time. As a reminder, the Ki is a dissociation constant, usually derived from enzyme kinetics or from competition with a known ligand. In general, bioavailability refers to dose-corrected exposure relative to a reference, in per cent.
